Measured values as given in ChEMBL document CHEMBL1149285, “Identification of novel parasitic cysteine protease inhibitors using virtual screening. 1. The ChemBridge database” (J Med Chem, 2004).
Active and inactive are the calls of the source. No cut-off for these calls is given here.

Columns and labels:
Falcipain 2 = target: T1, Falcipain 2 (Plasmodium falciparum, UniProt Q9N6S8); experiment: Inhibition of Plasmodium falciparum recombinant falcipain-2
T1 sequence (Q9N6S8 whole entry): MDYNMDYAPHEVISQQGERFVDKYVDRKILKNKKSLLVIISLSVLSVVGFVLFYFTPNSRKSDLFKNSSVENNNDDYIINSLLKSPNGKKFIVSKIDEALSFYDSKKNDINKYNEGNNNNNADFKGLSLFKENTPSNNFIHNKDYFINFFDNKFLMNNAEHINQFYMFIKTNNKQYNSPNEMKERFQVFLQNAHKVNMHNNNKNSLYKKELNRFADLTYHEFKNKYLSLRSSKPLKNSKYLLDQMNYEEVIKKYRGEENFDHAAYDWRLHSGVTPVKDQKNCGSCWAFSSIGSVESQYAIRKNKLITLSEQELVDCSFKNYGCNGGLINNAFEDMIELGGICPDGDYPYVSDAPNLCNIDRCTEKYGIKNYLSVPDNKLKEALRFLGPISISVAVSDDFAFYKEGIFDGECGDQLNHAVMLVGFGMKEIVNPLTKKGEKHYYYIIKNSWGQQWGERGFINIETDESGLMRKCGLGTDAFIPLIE
Method in brief: (§1)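 Equal amounts of recombinant enzyme preincubated 30 min at room temperature with serial inhibitor dilutions from DMSO stocks (DMSO at most 1% in assay) in 100 mM sodium acetate pH 5.5, 10 mM dithiothreitol. Z-Leu-Arg-AMC then added to 25 μM final; fluorescence followed 15 min at room temperature. IC50 taken from percent activity versus concentration plots.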

[1] = target: T2, Cysteine protease falcipain-3 (Plasmodium falciparum, UniProt Q9NBA7); experiment: Inhibition of Plasmodium falciparum recombinant falcipain-3; method in brief: as §1
T2 sequence (Q9NBA7 whole entry): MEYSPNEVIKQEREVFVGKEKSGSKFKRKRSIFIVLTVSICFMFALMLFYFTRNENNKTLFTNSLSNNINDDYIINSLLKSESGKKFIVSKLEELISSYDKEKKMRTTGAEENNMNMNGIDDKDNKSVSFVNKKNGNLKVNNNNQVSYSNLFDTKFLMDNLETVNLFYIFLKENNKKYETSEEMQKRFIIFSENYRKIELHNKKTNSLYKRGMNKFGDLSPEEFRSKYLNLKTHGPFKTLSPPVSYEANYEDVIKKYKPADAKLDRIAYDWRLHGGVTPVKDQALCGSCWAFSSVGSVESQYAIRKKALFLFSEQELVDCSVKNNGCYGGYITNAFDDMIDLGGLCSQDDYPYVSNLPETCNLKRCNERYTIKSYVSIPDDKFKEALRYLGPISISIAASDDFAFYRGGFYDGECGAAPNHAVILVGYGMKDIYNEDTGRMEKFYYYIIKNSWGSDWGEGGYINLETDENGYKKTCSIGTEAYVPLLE

Plasmodium falciparum [2] = experiment: Antiplasmodial activity against chloroquine-sensitive Plasmodium falciparum D6 after 48 hrs as LDH reporter activity; type: functional, organism-based; details: D6, 48 h
Method in brief: (§2)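 Asynchronous P. falciparum cultures (2% hematocrit, 2% parasitemia) were exposed to compound dilutions prepared in DMSO. They were incubated 48 h at 37 °C in a humidified chamber under 90% N2, 5% CO2, 5% O2. Growth was read as parasite lactate dehydrogenase activity using Malstat reagent. Medium-only and erythrocyte-only wells were included, with chloroquine and artemisinin as positive and DMSO as negative controls.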

Plasmodium falciparum [3] = experiment: Antiplasmodial activity against chloroquine-resistant Plasmodium falciparum W2 as LDH activity after 48 hrs; type: functional, organism-based; details: W2, 48 h; method in brief: as §2
Cysteine protease = target: T3, Cysteine protease (Leishmania donovani, UniProt Q95WR6); experiment: Inhibition of Leishmania donovani cysteine protease
T3 sequence (Q95WR6 whole entry): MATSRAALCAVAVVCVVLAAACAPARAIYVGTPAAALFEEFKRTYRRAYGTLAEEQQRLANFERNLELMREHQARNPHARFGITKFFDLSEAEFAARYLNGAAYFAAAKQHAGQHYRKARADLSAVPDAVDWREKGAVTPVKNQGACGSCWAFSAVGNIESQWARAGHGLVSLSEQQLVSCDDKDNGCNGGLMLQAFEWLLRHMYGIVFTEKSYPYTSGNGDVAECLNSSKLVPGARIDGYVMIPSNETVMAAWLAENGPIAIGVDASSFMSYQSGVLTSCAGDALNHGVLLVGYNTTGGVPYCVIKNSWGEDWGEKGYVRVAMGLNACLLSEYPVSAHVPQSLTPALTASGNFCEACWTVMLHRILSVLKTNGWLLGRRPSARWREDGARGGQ

Leishmania donovani = experiment: Antileishmanial activity against Leishmania donovani promastigotes after 72 hrs by Alamar blue assay; type: functional, organism-based
Method in brief: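 L. donovani promastigote culture at 2 × 10⁶ cells/mL given diluted compounds, incubated 72 h at 26 °C; growth read by Alamar blue. Pentamidine and amphotericin B as reference agents; IC50 computed from growth inhibition curve.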

Vero [4] = experiment: Cytotoxicity against Vero cells by Neutral red assay; type: cell-based; details: chlorocebus sabaeus
Method in brief: (§3)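 VERO monkey kidney […] exposed to compounds alongside the antiparasitic assays, viability by Neutral Red uptake; highest concentration tested 23.8 μg/mL; IC50 computed from growth inhibition curve.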

Vero [5] = experiment: Cytotoxicity against Vero cells at 23.8 ug/mL by Neutral red assay; type: cell-based; details: chlorocebus sabaeus; method in brief: as §3

Row | Compound | IC50 (Falcipain 2) [µM] | IC50 [1] [µM] | EC50 (Plasmodium falciparum [2]) [µM] | EC50 (Plasmodium falciparum [3]) [µM] | IC50 (Cysteine protease) [µM] | IC50 (Leishmania donovani) [µM] | IC50 (Vero [4]) [µM] | Activity (Leishmania donovani) | Activity (Vero [5])
1 | Oc1cccc(/C=N\c2cccc3c(/N=C/c4cccc(O)c4O)cccc23)c1O | 4.6 | 5.8 | 6.9 | 6.6 | 113 | 8.8 | 28.9 |  | 
2 | O=C(CN1C(=O)/C(=N\NC(=O)c2ccncc2)c2ccccc21)Nc1ccccc1 | 40.9 | 62.2 | 56.3 | 59.6 | 62.6 |  |  | inactive | Non-toxic
